# Screening results (PubChem BioAssay)
# The list is not random: actives were taken first. Their share in the collection is about 6.1%.
# hDAT+cocaine – changed human dopamine transporter uptake under cocaine IC80 | LLC-PK1 hDAT cells, [14C]-dopamine uptake with cocaine IC80; actives deviate in either direction | Q01959 | AID 449768 | B-score at 10 µM | 110,000 tested, 1.3% active;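 active means Z score or B-score, a plate-position-corrected score, falls beyond the plate's 99.7% confidence bounds, in either direction; inactive means both scores lie inside the 99.7% bounds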;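 further: scored against the spread of the other compound wells on the same plate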
# Target sequence (Q01959 whole entry, looked up): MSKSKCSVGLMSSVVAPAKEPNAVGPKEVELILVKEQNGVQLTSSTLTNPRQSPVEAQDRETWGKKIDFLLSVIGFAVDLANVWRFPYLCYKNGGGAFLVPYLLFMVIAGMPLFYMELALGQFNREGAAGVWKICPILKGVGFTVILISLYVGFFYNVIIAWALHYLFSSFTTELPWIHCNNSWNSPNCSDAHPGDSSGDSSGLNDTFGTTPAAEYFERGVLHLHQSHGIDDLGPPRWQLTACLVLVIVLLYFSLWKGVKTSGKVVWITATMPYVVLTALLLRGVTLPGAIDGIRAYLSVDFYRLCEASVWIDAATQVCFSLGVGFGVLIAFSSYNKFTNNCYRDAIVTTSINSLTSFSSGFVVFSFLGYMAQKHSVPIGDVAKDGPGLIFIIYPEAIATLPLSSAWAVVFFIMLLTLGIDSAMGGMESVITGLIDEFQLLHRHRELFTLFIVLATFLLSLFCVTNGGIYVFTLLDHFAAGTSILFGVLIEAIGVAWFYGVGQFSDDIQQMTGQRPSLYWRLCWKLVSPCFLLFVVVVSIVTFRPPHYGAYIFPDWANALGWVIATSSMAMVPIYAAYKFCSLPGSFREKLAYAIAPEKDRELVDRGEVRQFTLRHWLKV
# Yeast lifespan up – yeast lifespan extension | S. cerevisiae growth with nicotinamide, OD615; deaD strain in restrictive glucose medium | inhibition of the nicotinamide effect, % at 10 µM | 130,000 tested, 0.68% active | AID 775;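 active means inhibition above a set limit, placed 3 SD over the median of all compounds, cut at about 26% in these data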;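 further: 0% = nicotinamide-treated wells and 100% = cells grown without nicotinamide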
#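 Measured by: optical density (absorbance) at 615 nm; System: modified budding yeast, DeaD strain; Medium: restrictive CSMM-D dextrose medium; Timing: 4 h preincubation then 48 h treatment at 30 °C.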
# WT yeast gro inh – growth inhibition of WT yeast, mitochondrial fusion screen. mitochondrial fusion phenotypic screen, WT strain. inhibition, % at 10 µM. 190,000 tested, 2.1% active. AID 1362; in the data active means inhibition above about 58%; tested in S. cerevisiae
# RAM inhibit – blocks the yeast RAM network | S. cerevisiae dse1pr::URA3 reporter, 5-FOA growth OD615, 2 d; analog-sensitive cbk1-as2 kinase mutant strain | inhibition, % at 50 µM | 190,000 tested, 1.8% active | AID 868;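 active means inhibition above a set limit, 3 SD over mean compound inhibition, cut at about 8.4% in these data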;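 further: 0% = DMSO-only wells with no growth and 100% = 10 µM 1-NA-PP1 full growth; inhibition rescues growth on 5-FOA so higher OD means more RAM inhibition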
# BB579 growth dn – yeast BB579 growth reduction in restrictive medium; 140,000 tested, 0.51% active; inhibition, % at 10 µM; S. cerevisiae BB579 growth, OD615, 48 h;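 active means inhibition above a set limit, 3 SD over the mean compound inhibition, cut at about 44% in these data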
#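 Assay system – yeast BB579 (DeaD) · Dosing – single compound dose of 10 µM, 0.25% DMSO final · Detection – OD615 turbidity measurement · Buffer or medium – CSMM-D restrictive synthetic medium containing dextrose (glucose) · Benchmarks – positive control amphotericin B 10 µg/mL · Incubation – 48 h exposure, 30 °C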
# Measles CPE – protection of cells from measles virus; protection (pct of control), % at 4 µM; 140,000 tested, 1.5% active; Measles virus-infected cells, CPE protection, absorbance; in the data active means protection mostly above about 24%, no sharp cut-off; inactive means mostly below about 26%
# * marks the source's active call; other numbers are inactive results; / = no result given.
SMILES,hDAT+cocaine,Yeast lifespan up,WT yeast gro inh,RAM inhibit,BB579 growth dn,Measles CPE
OC(CNC1CCCCC1)C(F)(F)F (stereo not given),/,/,5,1,/,/
Cc1oc2ccc(OC(=O)N(C)C)cc2c1C(=O)OC(C)C,-0.64,-6,75*,1,-12,3
CSc1ncc(/C=C2/C(=O)NC(=O)N(C)C2=O)cn1,/,-9,-7,0,-23,3
O=C1C(=O)c2ccccc2-c2ccccc21,-1.1,-16,97*,0,100*,0
CN1C(=O)CN=C(c2ccccc2)c2cc([N+](=O)[O-])ccc21,/,/,-17,/,/,/
CCC(=O)c1c(O)n(C2CCCCCC2)c(=O)[nH]c1=O,-0.035,-10,9,-2,89*,8
CCn1nc(-c2ccccc2)nc2c(=O)n(C)c(=O)nc1-2,-0.018,-14,90,-1,100*,5
CSc1ccc(C(=O)C2CCCN(Cc3cc4ccccc4[nH]3)C2)cc1 (stereo not given),/,/,66*,2,/,/
O=P(C(Cl)Cl)(N1CCCCC1)N1CCCCC1,-0.87,-11,21,0,-24,14
CCCCn1c(=O)c(C(=O)Nc2ccccc2S(N)(=O)=O)c(O)c2ccccc21,1.7,-9,67*,2,-2,17
O=C(C1CC(c2ccc(Cl)c(Cl)c2)=NO1)N1CCC2(CC1)OCCO2 (stereo not given),-0.44,-11,-1,2,2,3
CCCCC/C=C\C/C=C\C/C=C\C/C=C\CCCC(=O)Nc1ccc(O)cc1,0.022,/,76*,/,/,/
Cc1cccc(CN(C)C)c1OC(=O)N(C)C,-0.011,29*,10,1,19,3
O=c1[nH]c2ccccc2n1C1CCN(CCCC(c2ccc(F)cc2)c2ccc(F)cc2)CC1,-0.5,16,70*,-1,-41,4
O=P(O)(O)Cc1c(Cl)cccc1Cl,/,0,-10,-1,-6,4
O=C(Nc1ccccc1)c1cccn(Cc2ccccc2)c1=O,/,/,17,9.2*,/,/
NS(=O)(=O)c1ccc(N=Cc2c(O)n(C3CCCCC3)c(=O)n(C3CCCCC3)c2=O)cc1,-0.039,33*,96*,0,-49,23
CCOC(=O)c1c(C)n(Cc2ccco2)c2c1cc(O)c1ccccc12,0.16,-7,16,5,-38,15
N#Cc1ccccc1Cn1cc(C(=O)c2ccccc2F)c2ccccc21,/,-3,46,4,-23,24
CN(C(=O)Oc1ccc(C(=O)c2ccc(Cl)cc2)cc1)c1ccccc1,/,5,25,8.4*,-25,10
CCCCn1c(=O)c(C(=O)NCc2ccncc2)c(O)c2ccccc21,0.79,-11,1,0,46*,12
CN1CCN(c2ccc(F)cc2N)CC1,/,/,-11,1,/,/
O=C(NC(=C(Cl)Cl)P(=O)(c1ccccc1)c1ccccc1)c1ccccc1,/,0,4,1,-18,8
CCCCN1C(=O)NC(=O)/C(=C/c2cnc(SC)nc2)C1=O,-0.35,16,-14,-1,-21,51*
O=C(CN1CC(c2ccccc2)CC1=O)Nc1ccc(F)cc1 (stereo not given),-0.47,-1,6,0,-29,8
SMILES,hDAT+cocaine,Yeast lifespan up,WT yeast gro inh,RAM inhibit,BB579 growth dn,Measles CPE
O=C1CC(c2cccnc2)=NN1c1ccccc1,/,/,2,-1,/,/
O=C1NC(=O)C(CCc2ccncc2)(Cc2cccc(Cl)c2Cl)C(=O)N1c1ccc(Br)cc1 (stereo not given),/,-1,75*,2,-32,0
COc1cc(OC)cc(-n2nc(C(=O)N3CCC4(CC3)OCCO4)c3ccccc3c2=O)c1,-0.26,-1,0,0,-22,52*
O=C(COC(=O)Cc1ccccc1)Nc1cc(S(=O)(=O)N2CCOCC2)ccc1N1CCCC1,/,1,-11,0,-43,5
NC(=O)CN1CC(c2ccccc2)CC1=O (stereo not given),-0.69,-4,10,1,17,39*
CCn1c(O)c(C(c2ccccn2)c2c(O)n(CC)c(=S)[nH]c2=O)c(=O)[nH]c1=S,-0.23,-20,97*,2,-7,3
